From ChEMBL document CHEMBL1140249, “Inhibitors of the inducible microsomal prostaglandin E2 synthase (mPGES-1) derived from MK-886” (Bioorg Med Chem Lett, 2005)

Molecular target: Prostaglandin E synthase (Homo sapiens, UniProt O14684)
Assay: Inhibitory concentration against human prostaglandin E2 synthase (mPGES-1)
How it was run: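 Microsomes from CHO cells expressing recombinant human mPGES-1, 5–10 lg protein/mL, preincubated with inhibitor 15 min. Reaction started with 1 µM PGH₂ and run 0.5 min, then stopped with 0.1 N HCl plus stannous chloride. PGE₂ measured by EIA. IC₅₀ from eight-point titrations.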

Prostaglandin E synthase, sequence (O14684 whole entry, looked up): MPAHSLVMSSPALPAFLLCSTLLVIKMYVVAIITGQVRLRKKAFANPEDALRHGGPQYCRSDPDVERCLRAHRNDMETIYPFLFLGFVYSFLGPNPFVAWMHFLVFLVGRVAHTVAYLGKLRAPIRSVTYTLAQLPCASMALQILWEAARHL

Structure (SMILES)	IC50 [nM]
Cc1cccc(-c2ccc(-c3ccc4c(c3)c(C)c(CC(C)(C)C(=O)O)n4Cc3ccc(Cl)cc3)cc2F)c1	33
CC(C)c1ccc2[nH]c(CC(C)(C)C(=O)O)c(SC(C)(C)C)c2c1	> 10000
Cc1c(CC(C)(C)C(=O)O)n(Cc2ccc(Cl)cc2)c2ccc(C(C)C)cc12	1100
Cc1c(CC(C)(C)C(=O)O)n(Cc2ccc(Cl)cc2)c2ccc(C(C)(C)C)cc12	330
Cc1c(CC(C)(C)C(=O)O)n(Cc2ccc(Cl)cc2)c2ccccc12	3200
CC(C)c1ccc2c(c1)c(C(=O)CC(C)(C)C)c(CC(C)(C)C(=O)O)n2Cc1ccc(Cl)cc1	250
CC(C)c1ccc2c(c1)c(Cc1ccc(C(C)(C)C)cc1)c(CC(C)(C)C(=O)O)n2Cc1ccc(Cl)cc1	290
Cc1c(CC(C)(C)C(=O)O)n(Cc2ccc(Cl)cc2)c2ccc(-c3ccccc3)cc12	600
CC(C)c1ccc2c(c1)c(SC(C)(C)C)c(CC(C)(C)C(=O)O)n2C	> 10000
Cc1c(CC(C)(C)C(=O)O)n(Cc2ccc(Cl)cc2)c2ccc(-c3ccc(-c4cccnc4)c(F)c3)cc12	12
Cc1c(CC(C)(C)C(=O)O)n(Cc2ccc(Cl)cc2)c2c(C(C)C)cccc12	4300
COc1ccccc1-c1ccc(-c2ccc3c(c2)c(C)c(CC(C)(C)C(=O)O)n3Cc2ccc(Cl)cc2)cc1F	5
Cc1c(CC(C)(C)C(=O)O)n(Cc2ccc(Cl)cc2)c2ccc(-c3cccc(-c4ccccc4)c3)cc12	160
CC(C)c1ccc2c(c1)c(C(=O)CSC(C)(C)C)c(CC(C)(C)C(=O)O)n2Cc1ccc(Cl)cc1	260
Cc1c(CC(C)(C)C(=O)O)n(Cc2ccc(Cl)cc2)c2ccc(-c3ccc(-c4ccccc4)c(Cl)c3)cc12	22
CC(C)c1ccc2c(c1)c(Oc1ccccc1)c(CC(C)(C)C(=O)O)n2Cc1ccc(Cl)cc1	650
Cc1c(CC(C)(C)C(=O)O)n(Cc2ccc(Cl)cc2)c2ccc(-c3ccc(-c4cnccn4)c(F)c3)cc12	32
Cc1ccc(-c2ccc(-c3ccc4c(c3)c(C)c(CC(C)(C)C(=O)O)n4Cc3ccc(Cl)cc3)cc2F)cc1	31
CC(C)c1ccc2c(c1)c(-c1ccccc1)c(CC(C)(C)C(=O)O)n2Cc1ccc(Cl)cc1	6400
Cc1c(CC(C)(C)C(=O)O)n(Cc2ccc(Cl)cc2)c2ccc(F)cc12	2600
Cc1c(CC(C)(C)C(=O)O)n(Cc2ccc(Cl)cc2)c2ccc(-c3ccc(-c4ccccc4F)c(F)c3)cc12	8
CC(C)c1ccc2c(c1)c(SC(C)(C)C)c(CC(C)(C)C(=O)ON)n2Cc1ccc(Cl)cc1	> 10000
COC(=O)C(C)(C)Cc1c(SC(C)(C)C)c2cc(C(C)C)ccc2n1Cc1ccc(Cl)cc1	7200
CC(=O)c1ccccc1-c1ccc(-c2ccc3c(c2)c(C)c(CC(C)(C)C(=O)O)n3Cc2ccc(Cl)cc2)cc1F	6

Molecular target: T1, Thromboxane-A synthase (Homo sapiens, UniProt P24557)
T1 sequence (P24557 whole entry): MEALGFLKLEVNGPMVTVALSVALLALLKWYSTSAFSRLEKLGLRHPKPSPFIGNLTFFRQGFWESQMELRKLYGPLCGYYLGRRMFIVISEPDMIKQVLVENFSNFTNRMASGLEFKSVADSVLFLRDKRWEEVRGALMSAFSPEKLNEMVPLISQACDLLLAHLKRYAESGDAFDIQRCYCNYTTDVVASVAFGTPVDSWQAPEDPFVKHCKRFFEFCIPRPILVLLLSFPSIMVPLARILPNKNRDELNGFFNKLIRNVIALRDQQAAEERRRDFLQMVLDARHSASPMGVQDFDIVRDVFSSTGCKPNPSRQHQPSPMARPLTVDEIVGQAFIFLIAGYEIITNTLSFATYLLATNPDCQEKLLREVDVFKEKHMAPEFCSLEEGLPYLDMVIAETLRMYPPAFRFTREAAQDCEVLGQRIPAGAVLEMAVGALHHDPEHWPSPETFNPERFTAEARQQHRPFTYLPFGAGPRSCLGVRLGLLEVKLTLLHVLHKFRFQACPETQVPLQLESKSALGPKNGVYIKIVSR
Assay: In vitro inhibition against human Thromboxane synthase

Structure (SMILES)	IC50 [nM]
Cc1ccccc1-c1ccc(-c2ccc3c(c2)c(C)c(CC(C)(C)C(=O)O)n3Cc2ccc(Cl)cc2)cc1F	950
Cc1c(CC(C)(C)C(=O)O)n(Cc2ccc(Cl)cc2)c2ccc(-c3ccc(-c4ccccc4)c(F)c3)cc12	1400

Molecular target: T2, Arachidonate 5-lipoxygenase-activating protein (Homo sapiens, UniProt P20292)
T2 sequence (P20292 whole entry): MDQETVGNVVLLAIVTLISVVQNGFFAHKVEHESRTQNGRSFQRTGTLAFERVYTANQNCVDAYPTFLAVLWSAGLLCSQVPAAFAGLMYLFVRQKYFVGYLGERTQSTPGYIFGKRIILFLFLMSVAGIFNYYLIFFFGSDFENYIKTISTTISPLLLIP
Assay: In vitro binding affinity against FLAP (5-Lipoxygenase activation protein)

Structure (SMILES)	IC50 [nM]
Cc1ccccc1-c1ccc(-c2ccc3c(c2)c(C)c(CC(C)(C)C(=O)O)n3Cc2ccc(Cl)cc2)cc1F	> 1000
Cc1c(CC(C)(C)C(=O)O)n(Cc2ccc(Cl)cc2)c2ccc(-c3ccc(-c4ccccc4)c(F)c3)cc12	> 1000
